Experimental data from ChEMBL document CHEMBL4033612, “The Bibenzyl Canniprene Inhibits the Production of Pro-Inflammatory Eicosanoids and Selectively Accumulates in Some Cannabis sativa Strains” (J Nat Prod, 2017).
Calls of active or inactive are those of the source. The rule behind the calls is not given here.

Tests used:
[1] = target: T1, Polyunsaturated fatty acid 5-lipoxygenase (Homo sapiens, UniProt P09917); assay: (§1) Inhibition of human recombinant 5-lipoxygenase expressed in Escherichia coli MV1190 pre-incubated for 10 mins before arachidonic acid substrate addition and measured after 10 mins by RP-HPLC method
T1 sequence (P09917 whole entry): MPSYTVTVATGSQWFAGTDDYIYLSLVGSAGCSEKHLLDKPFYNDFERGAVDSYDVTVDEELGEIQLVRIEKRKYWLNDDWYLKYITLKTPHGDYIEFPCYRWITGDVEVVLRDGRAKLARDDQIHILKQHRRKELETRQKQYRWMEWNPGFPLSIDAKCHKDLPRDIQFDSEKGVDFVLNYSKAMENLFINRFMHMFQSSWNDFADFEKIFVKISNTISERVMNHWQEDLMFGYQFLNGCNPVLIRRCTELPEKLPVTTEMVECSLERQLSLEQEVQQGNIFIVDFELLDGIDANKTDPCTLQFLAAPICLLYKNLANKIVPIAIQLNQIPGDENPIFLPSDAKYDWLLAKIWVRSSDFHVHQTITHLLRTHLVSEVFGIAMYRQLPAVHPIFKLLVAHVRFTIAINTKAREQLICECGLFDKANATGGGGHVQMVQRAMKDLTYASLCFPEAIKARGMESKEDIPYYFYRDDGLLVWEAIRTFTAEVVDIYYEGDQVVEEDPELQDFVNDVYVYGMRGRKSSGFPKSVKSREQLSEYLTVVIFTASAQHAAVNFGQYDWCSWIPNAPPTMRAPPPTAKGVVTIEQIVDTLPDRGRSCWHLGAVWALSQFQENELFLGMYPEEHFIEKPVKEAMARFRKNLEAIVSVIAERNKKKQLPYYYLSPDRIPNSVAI
How it was run: (§2)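 5-LO expressed at 27 °C in transformed E. coli, lysed, sonicated, spun at 40000g; supernatant partially purified on ATP-agarose and used at once. Enzyme diluted in ice-cold PBS with 1 mM EDTA and 1 mM ATP, preincubated with compound 10 min at 4 °C, warmed 30 s at 37 °C. Reaction started with 2 mM CaCl2 plus 20 μM AA, 10 min at 37 °C, stopped with methanol. Products analysed by RP-HPLC. IC50 by linear interpolation around 50% activity.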

[2] = target: T2, Prostaglandin E synthase (Homo sapiens, UniProt O14684); assay: (§3) Inhibition of mPGES-1 in interleukin-1 beta-stimulated human A549 cells microsomal membranes assessed as reduction in conversion of PGH2 to PGE2 pre-incubated for 15 mins followed by PGH2 substrate addition measured after 1 min by RP-HPLC method; type: cell-based
T2 sequence (O14684 whole entry): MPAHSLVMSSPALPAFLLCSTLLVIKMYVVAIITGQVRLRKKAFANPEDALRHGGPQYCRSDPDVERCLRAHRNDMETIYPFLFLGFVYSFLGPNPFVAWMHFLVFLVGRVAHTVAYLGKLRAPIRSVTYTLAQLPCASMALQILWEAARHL
How it was run: (§4)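 A549 cells treated with 1 ng/mL IL-1β for 48 h, sonicated, and microsomes isolated at 174000g. Membranes were diluted in 0.1 M potassium phosphate pH 7.4 with 2.5 mM glutathione and given compound or vehicle for 15 min at 4 °C. PGH2 was added and the reaction ran 1 min at 4 °C, then was stopped with FeCl2/citric acid containing 11β-PGE2 internal standard. PGE2 was taken by SPE and measured by RP-HPLC. IC50 by linear interpolation.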

[3] = target: T3, Polyunsaturated fatty acid 5-lipoxygenase (Homo sapiens) (UniProt P09917); assay: Inhibition of human recombinant 5-lipoxygenase expressed in Escherichia coli MV1190 up to 10 uM pre-incubated for 10 mins before arachidonic acid substrate addition and measured after 10 mins by RP-HPLC method; how it was run: as §2
T3 sequence (whole entry): T1 sequence (P09917 whole entry)

[4] = target: T4, Prostaglandin E synthase (Homo sapiens) (UniProt O14684); assay: Inhibition of mPGES-1 in interleukin-1 beta-stimulated human A549 cells microsomal membranes up to 10 uM assessed as reduction in conversion of PGH2 to PGE2 pre-incubated for 15 mins followed by PGH2 substrate addition measured after 1 min by RP-HPLC method; type: cell-based; how it was run: as §4
T4 sequence (whole entry): T2 sequence (O14684 whole entry)

[5] = target: T3, Polyunsaturated fatty acid 5-lipoxygenase (Homo sapiens); assay: as §1; how it was run: as §2
[6] = target: T4, Prostaglandin E synthase (Homo sapiens); assay: as §3; type: cell-based; how it was run: as §4

## COc1cc(-c2cc(=O)c3c(O)c(C/C=C(\C)CCC=C(C)C)c(O)cc3o2)ccc1O
[1]
  IC50: 1300 nM
[2]
  IC50: 1800 nM

## COc1cc(O)c2c(c1)CCC21CCC(O)CC1 (stereo not given)
[3]
  inhibition: inactive
[4]
  inhibition: inactive

## COc1cc(O)cc(CCc2ccc(OC)c(O)c2CC=C(C)C)c1
[5]
  inhibition: Dose-dependent effect
[1]
  IC50: 400 nM
[6]
  inhibition: Dose-dependent effect
[2]
  IC50: 10000 nM

## COc1cc(O)c2c(c1)CCC21C=CC(=O)CC1 (stereo not given)
[4]
  inhibition: inactive
[1]
  IC50: 9300 nM
